Tests used:
Format in all cases: functional
[1] = species on record: Rattus norvegicus; experiment: In vitro inhibitory concentration against Total peroxyl radical-trapping antioxidant parameter(TRAP)
Outline: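 Total peroxyl radical-trapping antioxidant parameter taken from spectrophotometric reading at 417 nm of the ABTS cation radical, which forms by one-electron oxidation.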

[2] = species on record: Rattus norvegicus; experiment: In vitro inhibitory concentration against hydroxyl radical (-OH)
[3] = species on record: Rattus norvegicus; experiment: In vitro inhibitory concentration against lipid peroxidation (LPO)
Outline: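 Brain mitochondria from male LATI Wistar rats (0.3 mg protein) in 25 mM Tris–HCl pH 7.4 with 0.2 mM ascorbic acid, with or without compound. Peroxidation started with 0.2 mM FeSO4, 60 min at 37 °C. Stopped with 20% TCA, centrifuged, supernatant boiled 20 min with 0.5% thiobarbituric acid. TBA-reactive products read at 535 nm.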

[4] = species on record: Rattus norvegicus; experiment: In vitro inhibitory concentration against peroxynitrite (ONOO-): using pyrogallol red bleaching assay; (na: not active)
Outline: (§1)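 Peroxynitrite scavenging measured as pyrogallol red bleaching at 542 nm. ONOO- prepared essentially by the Hughes and Nicklin method.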

[5] = species on record: Rattus norvegicus; experiment: In vitro inhibitory concentration against NO ([…]); (na: not active)
Outline: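 NO generated by thermal breakdown of cupferron (0.2% in ethanol) at 40 °C. Samples at 0.3–100 mM in ethanol mixed with Griess–Ilosvay reagent (0.2% N-(1-naphthyl)ethylenediamine in 0.4 M HCl plus 2% sulfanilamide in 4 M HCl). Free NO estimated indirectly from its nitrite/nitrate products, absorbance read at 540 nm.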

[6] = species on record: Rattus norvegicus; experiment: In vitro inhibitory concentration against hydroxyl radical (-OH); (na: not active)
[7] = species on record: Rattus norvegicus; experiment: In vitro inhibitory concentration against peroxynitrite (ONOO-): using pyrogallol red bleaching assay; outline: as §1

Row | IC50 [1] [µM] | IC50 [2] [µM] | IC50 [3] [µM] | IC50 [4] | IC50 [5] | IC50 [6] | IC50 [7] [µM] | SMILES
1 | 3060 | 43000 | 16 | Not Active | – | – | – | CC(C)(C)/[N+]([O-])=C/c1ccccc1
2 | 437 | 1500 | 5490 | Not Active | Not Active | – | – | CC(C)(C)/[N+]([O-])=C/c1ccc(S(=O)(=O)[O-])cc1S(=O)(=O)[O-].[Na+].[Na+]
3 | 2940 | – | 23 | – | – | Not Active | 3700 | COc1c(C)c(C)c2c(c1C)CCC(C)(/C=[N+](\[O-])C(C)(C)C)O2 (configuration not stated)
4 | 6 | 150 | 0.68 | – | – | – | 1100 | Cc1c(C)c2c(c(C)c1O)CCC(C)(/C=[N+](\[O-])C1CC1)O2 (configuration not stated)
5 | 895 | – | 10 | Not Active | – | Not Active | – | CC(=O)Oc1c(C)c(C)c2c(c1C)CCC(C)(/C=[N+](\[O-])C(C)(C)C)O2 (configuration not stated)
6 | 5.5 | 170 | 2 | – | – | – | 3200 | Cc1c(C)c2c(c(C)c1O)CCC(C)(/C=[N+](\[O-])C(C)(C)C)O2 (configuration not stated)
7 | 296 | – | 20 | – | – | Not Active | 1200 | COc1c(C)c(C)c2c(c1C)CCC(C)(/C=[N+](\[O-])C1CC1)O2 (configuration not stated)
8 | 117 | – | 3.7 | – | – | Not Active | 590 | CC(=O)Oc1c(C)c(C)c2c(c1C)CCC(C)(/C=[N+](\[O-])C1CC1)O2 (configuration not stated)
9 | 10 | 60 | 25 | – | – | – | 550 | Cc1c(C)c2c(c(C)c1O)CCC(C)(C(=O)O)O2 (configuration not stated) [TROLOX]

— ChEMBL document CHEMBL1139616, “Nitrone derivatives of trolox as neuroprotective agents” (Bioorg Med Chem Lett, 2005)
